Screening data (PubChem BioAssay)
Shown are actives, neighbours in structure and some others; about 1.9% of the full set was active somewhere.
FN deposition inh: fibronectin deposition inhibition; hit rate 0.086% among 350,000; AID 743247; AH1F fibroblasts, Alexa488-fibronectin deposition fluorescence, overnight; inhibition, % at 12.6 µM;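 active = mean inhibition across replicates of 30% or more, regardless of how many single replicates reach that level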;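 note: positive control wells lacked labelled fibronectin entirely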
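Assay system: AH1F fibroblast monolayer, labelled fibronectin deposition. Amount: 10000 cells per well. Also added: labelled fibronectin 24 nM. Compound: single-point pinned compound. Incubation: cell attachment 1 h, compound and FN exposure overnight. Detection: fluorescence after three HBSS washes, excitation 485 nm, emission 525 nm. Read-out: inhibition of fibronectin deposition signal.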
Cneo AK release: causes C. neoformans cell lysis | adenylate kinase release luminescence, 4 h; normalised: neutral wells 0, clomiphene wells 100 | hit rate 0.2% among 360,000 | lysis activity, % at 15 µM | AID 651654;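 active = mean lysis activity across replicates of at least 80%, whatever share of replicates individually reach that level; inactive = mean lysis activity below 80%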
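Test system: log-phase Cryptococcus neoformans yeast cells. Input: 5 × 10^6 yeast cells/mL. Medium: fresh YPD growth medium. Doses: single dose. Incubation: static 4 h at 37 °C with compound, 1 h detection. Measured by: luminescent adenylate kinase detection reagent. Read-out: signal increase indicating cell lysis. Benchmarks: Clomiphene.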
PGC1a acetyl inh: lowers PGC1a acetylation signal in U2OS cells. AlphaScreen anti-acetyl-lysine; with virally co-expressed GCN5 acetyltransferase. hit rate 0.17% among 350,000. AID 651687. inhibition, % at 15.6 µM;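 active = every replicate shows inhibition of at least 40%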;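 note: 0% = neutral control wells and 100% = positive control wells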
DENV2 CPE rescue: protects cells from dengue virus 2 cytopathic effect; hit rate 1.7% among 350,000; DENV2-infected cells, cytopathic effect rescue, plate reader; CPE inhibition, % at 9.99 µM; in the data active = CPE inhibition above about 20%, passing the limit was not always enough; tested in BHK-21 cells;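 note: 0% = median of neutral control wells and 100% = median of positive control wells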
CFTR F508del cor: correctors of CFTR F508del function in bronchial epithelial cells. activity (quench increase), % at 7.58 µM. hit rate 0.36% among 350,000. CFBE cells, YFP halide quenching; stimulated with forskolin plus potentiator P3; % fluorescence drop versus neutral controls;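 active = mean added fluorescence quench of at least 8% versus neutral control, with both replicates also reaching 8%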;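 note: cells transiently co-express mutant CFTR-F508del with the halide-sensitive YFP; corrector assay measuring rescue of mutant channel to the surface after 24 h compound exposure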
Xi reactivation: reactivates the inactive X chromosome in mouse fibroblasts; XiGFP mouse fibroblasts, % GFP-positive cells imaging, 3 d; cells co-treated with 5-aza-dC sensitizer; scaled so ellipticine positive control = 100%; hit rate 0.055% among 360,000; AID 743238; activation, % at 7.58 µM;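 active = mean normalized replicate activation at least 10% and every replicate at or above 10%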;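 note: 0% = median of on-plate neutral control wells and 100% = ellipticine 6 µM median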
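System: 68-5-11 XiGFP fibroblast line; Timing: 3 days compound exposure; Compound dosing: one concentration, pinned; Benchmarks: positive control ellipticine, 6 µM final; Buffer or medium: DMEM containing 5-aza-dC.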
* hit, by the source's call; ? = inconclusive; / = not tested or not shown; ! = a repeat was not active.

SMILES | FN deposition inh | Cneo AK release | PGC1a acetyl inh | DENV2 CPE rescue | CFTR F508del cor | Xi reactivation
CCC(=O)N(C)C[C@@H]1Oc2cc(-c3ccccc3C)ccc2S(=O)(=O)N([C@@H](C)CO)C[C@@H]1C | / | -1 | / | 10 | -2 | 0
O=C(Cn1c(=O)oc2cc(S(=O)(=O)N3CCCCC3)ccc21)N1CCCCC1 | -14 | 8 | / | 7 | -4 | 0
COc1ccc(NC(=O)Nc2ccc3c(c2)CC(=O)N([C@@H](C)CO)C[C@@H](C)[C@H](CN(C)S(=O)(=O)c2cn(C)cn2)O3)cc1 | / | -1 | 0 | -10 | 2 | 0
COc1ccc2c3c(n(C)c2c1)[C@H](CO)N(C(=O)CN(C)C)CC31CN(C(=O)CN(C)C)C1 | / | / | / | / | / | 0
O=C(C1CC1)N1CC[C@@H]2[C@H](CO)Nc3ccc(-c4cccc(F)c4)cc3[C@@H]21 | 1 | -9 | -1 | 11 | 1 | 0
Cc1ccc(-c2nc(CSCC(=O)Nc3cc(C)on3)c(C)o2)cc1 | -1 | -2 | 3 | -4 | 8.4* | 1
Cc1ccc(S(=O)(=O)N(C)C[C@@H]2Oc3ccc(NC(=O)Nc4ccc(C(F)(F)F)cc4)cc3CC(=O)N([C@@H](C)CO)C[C@H]2C)cc1 | -13 | 41 | 7 | 28* | 2 | 0
O=C(C[C@H]1CC[C@@H](NC(=O)CC2CC2)[C@@H](CO)O1)NCc1ccc(-c2ccccc2)cc1 | 4 | 4 | -4 | 48* | 3 | 0
C[C@@H]1CN([C@H](C)CO)C(=O)c2cccc(NS(=O)(=O)c3ccc(Cl)cc3)c2O[C@@H]1CN(C)S(=O)(=O)c1cccs1 | / | -2 | -7 | 76* | 0 | 0
O=C(C[C@@H]1CC[C@H]2[C@@H](COC[C@@H](O)CN2C(=O)Nc2ccc(C(F)(F)F)cc2)O1)NCC1CCCCC1 | 6 | 0 | -7 | -3 | 3 | 0
O=C(Cc1cccnc1)N1[C@@H]2CNc3ccccc3[C@@H]2[C@@H]1CO | / | -1 | 3 | 5 | 1 | 0
COc1ccc(CN(C)C[C@@H]2Oc3c(NC(=O)c4cc(C)nn4C)cccc3C(=O)N([C@H](C)CO)C[C@@H]2C)cc1 | / | / | -4 | -8 | 1 | 0
COc1ccc(S(=O)(=O)N2C[C@@H](O)COC[C@@H]3O[C@H](CC(=O)NCc4ccc(Cl)c(Cl)c4)CC[C@H]32)cc1 | 7 | 0 | -4 | -4 | -6 | 0
O=C(O)CC(NC(=O)C12CC3CC(CC(C3)C1)C2)c1ccc(OC2CCCC2)cc1 (stereo not drawn) | -9 | 2 | -4 | 22* | 4 | 0
Cc1ccc(CNC(=O)CCS(=O)(=O)c2ccc(Cl)cc2)cc1 | 2 | / | -2 | / | / | 0
COc1ccc(NC(=O)N2CCC3(CC2)CN(C(=O)CN2CCOCC2)[C@@H](CO)c2[nH]c4cc(OC)ccc4c23)cc1 | -3 | / | -3 | 25* | -3 | 0
C[C@@H]1CN([C@@H](C)CO)C(=O)Cc2cc(NC(=O)c3ccncc3)ccc2O[C@@H]1CN(C)S(=O)(=O)c1ccc(Cl)cc1 | / | -2 | 3 | 4 | -3 | -1
C[C@H](CO)N1C[C@H](C)[C@@H](CN(C)C)Oc2c(NC(=O)c3cnccn3)cccc2C1=O | / | -2 | 2 | 30* | 0 | 0
C[C@@H]1CCCCO[C@H](CN(C)Cc2ccncc2)[C@@H](C)CN([C@H](C)CO)C(=O)c2cc(NS(=O)(=O)c3ccccc3)ccc2O1 | -22 | -3 | 5 | 21* | 0 | 0
O=C(COC(=O)C1CCC1)Nc1cc(S(=O)(=O)N2CCOCC2)ccc1Cl | 0 | -2 | 4 | -6 | 13* | 0
Cc1cc(C[n+]2cc(Cl)ccc2N)c2ncccc2c1 | 4 | 2 | -10 | 8 | 1 | 0
O=C(CN1C(=O)C2C3CC(C(Br)C3Br)C2C1=O)OCC(=O)c1cccc([N+](=O)[O-])c1 (stereo not drawn) | -3 | 2 | 76* | 5 | -2 | 0
Cn1cc([N+](=O)[O-])c(C(=O)Nc2cc(Oc3ccccc3)cc([N+](=O)[O-])c2)n1 | 40* | / | / | -5 | -4 | 0
COC(=O)N(C)C[C@H]1OCc2cn(nn2)CCCC(=O)N([C@H](C)CO)C[C@@H]1C | -5 | 100* | 5 | 6 | -2 | 0
C[C@@H]1CN([C@H](C)CO)C(=O)c2cc(NC(=O)Nc3ccccc3)ccc2O[C@@H](C)CCCCO[C@H]1CN(C)C(=O)Nc1ccc(C(F)(F)F)cc1 | 4 | / | -2 | 7 | 0 | 0
SMILES | FN deposition inh | Cneo AK release | PGC1a acetyl inh | DENV2 CPE rescue | CFTR F508del cor | Xi reactivation
COc1ccc(NC(=O)Nc2ccc3c(c2)CC(=O)N([C@@H](C)CO)C[C@@H](C)[C@@H](CN(C)S(=O)(=O)c2ccc(F)cc2)O3)cc1 | 4 | -2 | -2 | 29* | 0 | -1
C[C@H]1CCCCO[C@H](CN(C)S(=O)(=O)c2cccs2)[C@@H](C)CN([C@@H](C)CO)C(=O)c2cc(NS(=O)(=O)c3cn(C)cn3)ccc2O1 | -16 | 1 | 12 | -4 | 0 | 0
CCC(=O)N1CCC2(CC1)CN(C(=O)CN1CCOCC1)[C@@H](CO)c1[nH]c3cc(OC)ccc3c12 | / | / | / | -2 | 2 | 0
CCS(=O)(=O)NCC[C@H]1CC[C@H](NS(=O)(=O)c2ccccc2C)[C@@H](CO)O1 | -17 | 7 | 12 | -4 | -1 | 0
O=C(c1ccccc1F)N1CC[C@@H]2[C@H](CO)Nc3ccc(Br)cc3[C@@H]21 | -3 | 0 | 4 | -4 | 12* | 0
CC(C)NC(=O)Nc1ccc2c(c1)C(=O)N([C@@H](C)CO)C[C@H](C)[C@@H](CN(C)S(=O)(=O)c1cccs1)OCCCC[C@H](C)O2 | -5 | 87* | -2 | -8 | 3 | 0
COc1ccc2c3c([nH]c2c1)[C@@H](CO)N(S(C)(=O)=O)CC31CCN(CC2CC2)CC1 | / | / | / | -8 | -1 | 0
O=C(CCl)Nc1cccc(S(=O)(=O)NC2=NCCCCC2)c1 | -6 | 0 | -10 | -1 | -5 | 0
CC(C)CC#Cc1cnc2c(c1)C(=O)N([C@H](C)CO)C[C@H](C)[C@H](CN(C)Cc1cccc(C(=O)O)c1)O2 | 8 | / | 7 | 6 | 0 | 0
CCC(=O)N1[C@@H]2c3ccc(C4=CCCC4)c(=O)n3C[C@H]1[C@H](CO)[C@H]2C(=O)N[C@H](C)c1ccccc1 | / | 1 | / | ? | 1 | 0
CCCS(=O)(=O)N1CCCC(C(=O)NC2CCCCC2)C1 (stereo not drawn) | / | 1 | -5 | / | / | /
